Experiment [1] has as its target T1, M-phase inducer phosphatase 1 (Homo sapiens) (UniProt P30304).
T1 sequence (whole entry): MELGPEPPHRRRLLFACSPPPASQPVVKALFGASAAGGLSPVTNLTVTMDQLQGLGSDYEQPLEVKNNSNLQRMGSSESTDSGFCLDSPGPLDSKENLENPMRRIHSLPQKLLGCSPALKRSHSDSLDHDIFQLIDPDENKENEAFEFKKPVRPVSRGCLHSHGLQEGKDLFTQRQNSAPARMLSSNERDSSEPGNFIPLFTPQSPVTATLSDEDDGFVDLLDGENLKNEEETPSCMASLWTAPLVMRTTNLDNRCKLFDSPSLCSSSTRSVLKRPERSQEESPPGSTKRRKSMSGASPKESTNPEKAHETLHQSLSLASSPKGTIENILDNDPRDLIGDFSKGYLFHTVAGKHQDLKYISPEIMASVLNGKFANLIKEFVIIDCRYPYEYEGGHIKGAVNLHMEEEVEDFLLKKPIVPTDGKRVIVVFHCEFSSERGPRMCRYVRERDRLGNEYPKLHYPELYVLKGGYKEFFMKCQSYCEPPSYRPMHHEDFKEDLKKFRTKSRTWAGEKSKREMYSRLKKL
As to the kind of experiment: Percent inhibition of cell division cycle 25A at 50 uM. The method in brief:
(§1)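 Single-point screen at 50 μM inhibitor against Cdc25A, Cdc25B or Cdc25C with 50 μM 3-O-methylfluorescein phosphate, product followed at 477 nm in time-dependent assays. Activity was compared with a simultaneous no-inhibitor control, and selected compounds were run in duplicate (average error ±7%).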

Experiment [2] addresses T2, M-phase inducer phosphatase 2 (Homo sapiens) (UniProt P30305).
T2 sequence (whole entry): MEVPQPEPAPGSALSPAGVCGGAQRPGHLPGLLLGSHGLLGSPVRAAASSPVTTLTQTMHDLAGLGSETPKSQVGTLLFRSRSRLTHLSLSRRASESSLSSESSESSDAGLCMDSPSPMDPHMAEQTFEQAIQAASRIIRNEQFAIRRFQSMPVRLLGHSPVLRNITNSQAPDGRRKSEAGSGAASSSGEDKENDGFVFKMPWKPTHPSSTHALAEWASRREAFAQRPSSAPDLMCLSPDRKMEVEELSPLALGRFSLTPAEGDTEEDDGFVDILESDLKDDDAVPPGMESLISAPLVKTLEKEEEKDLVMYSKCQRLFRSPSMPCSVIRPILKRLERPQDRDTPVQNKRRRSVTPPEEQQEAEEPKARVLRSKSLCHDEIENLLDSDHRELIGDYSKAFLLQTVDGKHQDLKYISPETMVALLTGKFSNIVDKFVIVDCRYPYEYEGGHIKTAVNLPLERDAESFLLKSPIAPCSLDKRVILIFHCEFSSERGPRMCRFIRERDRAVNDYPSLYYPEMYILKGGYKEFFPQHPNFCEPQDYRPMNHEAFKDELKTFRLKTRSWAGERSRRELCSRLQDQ
Briefly: Percent inhibition of cell division cycle 25B at 50 uM. In short, it runs like this: as §1

Experiment [3] has as its target T3, M-phase inducer phosphatase 3 (Homo sapiens) (UniProt P30307).
T3 sequence (whole entry): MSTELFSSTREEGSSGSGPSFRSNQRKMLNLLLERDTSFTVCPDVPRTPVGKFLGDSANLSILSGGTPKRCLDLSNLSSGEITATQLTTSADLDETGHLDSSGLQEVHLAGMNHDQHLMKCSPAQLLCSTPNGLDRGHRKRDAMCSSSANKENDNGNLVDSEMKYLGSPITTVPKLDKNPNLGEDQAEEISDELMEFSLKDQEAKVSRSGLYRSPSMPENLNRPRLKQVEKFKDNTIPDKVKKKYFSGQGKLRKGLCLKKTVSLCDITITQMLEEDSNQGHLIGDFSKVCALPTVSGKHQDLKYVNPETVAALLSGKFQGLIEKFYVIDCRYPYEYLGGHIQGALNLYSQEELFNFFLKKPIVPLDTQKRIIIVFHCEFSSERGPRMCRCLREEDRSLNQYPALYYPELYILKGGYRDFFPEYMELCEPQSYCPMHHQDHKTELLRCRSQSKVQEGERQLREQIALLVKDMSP
Briefly: Percent inhibition of cell division cycle 25 degree C at 50 uM. The method in brief:
as §1

For experiment [4], the target named is T4, M-phase inducer phosphatase 1 (Homo sapiens, UniProt P30304).
T4 sequence (P30304 whole entry): T1 sequence (whole entry)
Briefly: Eight point inhibitory concentration against Cell division cycle 25A was determined. The method in brief: (§2)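 Phosphatase activity measured with 3-O-methylfluorescein phosphate at 50 μM (~5 × Km), product formation followed at 477 nm by UV-vis under initial velocity conditions (2–5% turnover) in time-dependent assays. Eight inhibitor concentrations were used, and IC50 was obtained by fitting to a dose–response equation.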

Experiment [5] concerns the target T5, M-phase inducer phosphatase 3 (Homo sapiens, UniProt P30307).
T5 sequence (P30307 whole entry): T3 sequence (whole entry)
Briefly: Eight point inhibitory concentration against Cell division cycle 25 degree C was determined. The method in brief: as §2

Consider 36 compounds from ChEMBL document CHEMBL1145801, “Inhibition of Cdc25 phosphatases by indolyldihydroxyquinones” (J Med Chem, 2003).

A word on the inhibition: it is the change of the read-out against control, counted positive when it falls. One may read the IC50 as the concentration needed to halve the response being measured. Read a high IC50 as a need for much substance.

Take `O=C1C=C(O)C(=O)C(c2c[nH]c3cc4c(cc23)OCO4)=C1O`: the inhibition in experiment [1] is 99%; in experiment [2], 88%; in experiment [3], 63%.

For the compound `CCc1[nH]c2ccccc2c1C1=C(O)C(O)=CC(=O)C1=O`, the inhibition in experiment [1] is 15%; in experiment [2] it was 36%; in experiment [3], 14%.

On to `Cc1[nH]c2ccccc2c1C1=C(O)C(O)=CC(=O)C1=O`, for which the inhibition in experiment [1] is 24%; in experiment [2] it was 9%; in experiment [3], 5%.

As for `O=C1C=C(O)C(=O)C(c2c[nH]c3c(Cl)cccc23)=C1O`, the inhibition is 0% in experiment [1], 23% in experiment [2] and 54% in experiment [3].

Regarding `Cn1cc(C2=C(O)C(O)=CC(=O)C2=O)c2ccccc21`, the results for the inhibition in experiment [1], in experiment [2] and in experiment [3] were 18%, 42% and 19%, respectively.

Regarding `COc1ccc2[nH]cc(C3=C(O)C(O)=CC(=O)C3=O)c2c1`, the inhibition in experiment [1], in experiment [2] and in experiment [3] was 0% in each case.

Take `O=C1C=C(O)C(=O)C(c2c[nH]c3cccc(OCc4ccccc4)c23)=C1O`: the figures for the inhibition in experiment [1], in experiment [2] and in experiment [3] were 48%, 0% and 2%, respectively.

Consider `CC1(c2[nH]c3ccccc3c2C2=C(O)C(O)=CC(=O)C2=O)CC1`, for which the results for the inhibition in experiment [1], in experiment [2] and in experiment [3] were 0%, 17% and 0%, respectively.

For `O=C1C=C(O)C(=O)C(c2c[nH]c3c(Br)cccc23)=C1O`, the results for the inhibition in experiment [1], in experiment [2] and in experiment [3] were 11%, 45% and 11%, respectively.

In the case of `Cc1ccc2c(C3=C(O)C(O)=CC(=O)C3=O)c(C)[nH]c2c1`, the inhibition in experiment [1] was determined as 0%; in experiment [2], 16%; in experiment [3], 0%.

Turning to `O=C1C=C(O)C(=O)C(c2c[nH]c3cccc(Br)c23)=C1O`, the inhibition was 51% in experiment [1], 6% in experiment [2] and 54% in experiment [3].

Consider `CC(C)c1[nH]c2ccccc2c1C1=C(O)C(O)=CC(=O)C1=O`, for which the inhibition in experiment [1] came to 7%; in experiment [2], 13%; in experiment [3], 0%.

As for `CC1(c2[nH]c3ccccc3c2C2=C(O)C(O)=CC(=O)C2=O)CCCCC1`, the inhibition in experiment [1] turned out to be 44%; in experiment [2] it was 11%; in experiment [3], 22%.

On to `Cc1cccc2[nH]cc(C3=C(O)C(O)=CC(=O)C3=O)c12`, for which the inhibition in experiment [1] came out at 39%; in experiment [2] it was 9%; in experiment [3] it was 28%.

Turning to `O=C1C=C(O)C(=O)C(c2c[nH]c3ccc(Br)cc23)=C1O`, the IC50 in experiment [4] is 5.8 µM. In addition, the inhibition is 83% in experiment [1], 55% in experiment [2] and 26% in experiment [3].

Regarding `O=C1C=C(O)C(=O)C(c2c[nH]c3cccc(F)c23)=C1O`, the inhibition came to 20% in experiment [1], 5% in experiment [2] and 0% in experiment [3].

Consider `COc1cc2[nH]cc(C3=C(O)C(O)=CC(=O)C3=O)c2cc1OC`, for which the inhibition worked out at 54% in experiment [1], 19% in experiment [2] and 20% in experiment [3].

As to `O=C1C=C(O)C(=O)C(c2c[nH]c3cc(F)ccc23)=C1O`, the inhibition in experiment [1] amounted to 97%; in experiment [2], 90%; in experiment [3] it was 48%.

The compound `O=C1C=C(O)C(=O)C(c2c[nH]c3ccc(OCc4ccccc4)cc23)=C1O` showed an IC50 in experiment [4] of 5.5 µM. Further, the results for the inhibition in experiment [1], in experiment [2] and in experiment [3] were 100%, 50% and 26%, respectively.

For the compound `COc1cccc2[nH]cc(C3=C(O)C(O)=CC(=O)C3=O)c12`, the inhibition amounted to 40% in experiment [1], 21% in experiment [2] and 19% in experiment [3].

For the compound `C=CC(C)(C)c1[nH]c2ccccc2c1C1=C(O)C(O)=CC(=O)C1=O`, the inhibition in experiment [1] came to 12%; in experiment [2], 0%; in experiment [3] it was 21%.

For the compound `O=C1C=C(O)C(=O)C(c2c[nH]c3ccc(F)cc23)=C1O`, the inhibition is 39% in experiment [1], 32% in experiment [2] and 23% in experiment [3].

On to `CC(C)=CCC/C(C)=C/Cc1cccc2c(C3=C(O)C(O)=CC(=O)C3=O)c[nH]c12`, for which the values for the IC50 in experiment [4] and in experiment [5] were 1 µM and 10 µM, respectively. Further, the inhibition in experiment [1] is 86%; in experiment [2] it was 95%; in experiment [3] it was 96%.

For the compound `O=C1C=C(O)C(=O)C(c2c[nH]c3ccc(Cl)cc23)=C1O`, the inhibition stood at 59% in experiment [1], 32% in experiment [2] and 45% in experiment [3].

Turning to `Cc1[nH]c2ccc(Cl)cc2c1C1=C(O)C(O)=CC(=O)C1=O`, the results for the inhibition in experiment [1], in experiment [2] and in experiment [3] were 0%, 42% and 30%, respectively.

`COc1cccc2c(C3=C(O)C(O)=CC(=O)C3=O)c[nH]c12`: the results for the inhibition in experiment [1], in experiment [2] and in experiment [3] were 0%, 15% and 13%, respectively.

As to `Cc1ccc2c(C3=C(O)C(O)=CC(=O)C3=O)c[nH]c2c1`, the inhibition in experiment [1] came out at 66%; in experiment [2], 16%; in experiment [3], 28%.

`Cc1ccc2c(C3=C(O)C(O)=CC(=O)C3=O)c[nH]c2c1C`: the inhibition turned out to be 9% in experiment [1], 32% in experiment [2] and 20% in experiment [3].

`Cc1ccc2[nH]c(C)c(C3=C(O)C(O)=CC(=O)C3=O)c2c1`: the values for the inhibition in experiment [1], in experiment [2] and in experiment [3] were 18%, 20% and 25%, respectively.

Consider `O=C1C=C(O)C(=O)C(c2c[nH]c3c(F)cccc23)=C1O`, for which the figures for the inhibition in experiment [1], in experiment [2] and in experiment [3] were 100%, 67% and 68%, respectively.

In the case of `Cc1cccc2c(C3=C(O)C(O)=CC(=O)C3=O)c[nH]c12`, the inhibition in experiment [1] is 0%; in experiment [2], 0%; in experiment [3], 1%.

As to `O=C1C=C(O)C(=O)C(c2c[nH]c3cc(OCc4ccccc4)ccc23)=C1O`, the results for the inhibition in experiment [1], in experiment [2] and in experiment [3] were 82%, 97% and 92%, respectively.

For the compound `O=C1C=C(O)C(=O)C(c2c(-c3ccccc3)[nH]c3ccccc23)=C1O`, the inhibition was determined as 40% in experiment [1], 38% in experiment [2] and 18% in experiment [3].

Take `CC(C)(C)c1[nH]c2ccccc2c1C1=C(O)C(O)=CC(=O)C1=O`: the inhibition in experiment [1] turned out to be 30%; in experiment [2], 11%; in experiment [3], 0%.

Take `COc1ccc2[nH]c(C)c(C3=C(O)C(O)=CC(=O)C3=O)c2c1`: the figures for the inhibition in experiment [1], in experiment [2] and in experiment [3] were 0%, 0% and 31%, respectively.

With `Cc1[nH]c2c(C)cccc2c1C1=C(O)C(O)=CC(=O)C1=O`, the inhibition in experiment [1], in experiment [2] and in experiment [3] was 0% each time.
